One block for each compound: values may come before it.
Columns and labels:
HepG2 [1] = test: Percent reduction of fatty acid synthesis in human hepatoma cell line HepG2 at 10 uM concentration; type: functional; parameters: scale not given: the % may be the effect or the level left
Summary of the method: (§1)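 HepG2 cells were grown in DMEM with Hepes, bicarbonate, glutamine and 10% FCS to 80–90% confluence, then kept overnight serum-free. Vehicle or compound was added at the stated final concentration for 2.5 h. ³H2O (71 μCi/mmol) was present for the final 90 min. Synthesis rates came from ³H incorporated into cellular cholesterol or fatty acids, relative to vehicle control.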

HepG2 [2] = test: Percent control of ATP levels in human hepatoma cell line HepG2 at 10 uM concentration; type: functional
Summary of the method: (§2)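 Serum-starved HepG2 cells (grown to 80–90% confluence in DMEM/10% FCS, then overnight without serum) were exposed to vehicle or compound at the stated final concentration for 2.5 h. Cellular ATP was then measured as a toxicity check and expressed as % of vehicle control.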

HepG2 [3] = test: Percent control of ATP levels in human hepatoma cell line HepG2 at 30 uM concentration; type: functional; summary of the method: as §2
HepG2 [4] = test: Percent reduction of cholesterol synthesis in human hepatoma cell line HepG2 at 10 uM concentration; type: functional; parameters: scale not given: the % may be the effect or the level left; summary of the method: as §1
[5] = target: T1, ATP-citrate synthase (Homo sapiens) (UniProt P53396); test: (§3) Inhibitory activity against human recombinant ATP-Citrate Lyase activity was measured by the […] dehydrogenase catalyzed reduction of oxaloacetate by NADH; conditions: concentration not given here
T1 sequence (whole entry): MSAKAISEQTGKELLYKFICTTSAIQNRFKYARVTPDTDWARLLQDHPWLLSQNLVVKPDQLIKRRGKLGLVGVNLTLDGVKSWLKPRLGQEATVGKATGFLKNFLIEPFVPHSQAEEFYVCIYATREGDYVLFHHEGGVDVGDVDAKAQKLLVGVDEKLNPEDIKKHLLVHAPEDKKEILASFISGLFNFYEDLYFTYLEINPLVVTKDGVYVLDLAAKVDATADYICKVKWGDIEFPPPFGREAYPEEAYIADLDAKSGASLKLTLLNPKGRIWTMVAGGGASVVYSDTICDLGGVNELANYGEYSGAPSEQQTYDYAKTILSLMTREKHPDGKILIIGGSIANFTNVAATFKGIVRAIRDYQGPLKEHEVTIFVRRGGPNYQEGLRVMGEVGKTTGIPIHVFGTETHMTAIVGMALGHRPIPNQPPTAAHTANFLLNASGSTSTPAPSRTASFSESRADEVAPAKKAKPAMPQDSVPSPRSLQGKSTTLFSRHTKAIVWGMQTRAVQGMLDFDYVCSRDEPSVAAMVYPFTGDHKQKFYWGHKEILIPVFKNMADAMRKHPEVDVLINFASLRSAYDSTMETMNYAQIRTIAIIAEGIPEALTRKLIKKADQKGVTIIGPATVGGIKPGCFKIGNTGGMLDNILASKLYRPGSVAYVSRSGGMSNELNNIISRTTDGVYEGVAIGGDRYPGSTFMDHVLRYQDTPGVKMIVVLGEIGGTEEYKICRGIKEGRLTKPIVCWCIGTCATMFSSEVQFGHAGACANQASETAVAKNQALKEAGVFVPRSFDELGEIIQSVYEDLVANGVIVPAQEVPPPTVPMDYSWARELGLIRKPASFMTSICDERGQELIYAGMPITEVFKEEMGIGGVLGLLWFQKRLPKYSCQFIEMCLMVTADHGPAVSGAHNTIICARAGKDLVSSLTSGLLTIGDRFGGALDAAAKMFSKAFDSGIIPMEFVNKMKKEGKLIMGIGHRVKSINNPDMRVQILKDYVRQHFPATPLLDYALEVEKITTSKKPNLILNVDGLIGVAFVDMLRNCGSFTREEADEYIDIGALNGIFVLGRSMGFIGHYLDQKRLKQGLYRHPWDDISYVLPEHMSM
Summary of the method: (§4)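 Purified rat ACL or recombinant human ACL was assayed by coupling oxaloacetate formation to malate dehydrogenase reduction with NADH. Buffer: Tris 100 mM pH 8.0, MgCl2 10 mM, KCl 10 mM, DTT 10 mM, plus ATP and NADH. CoA was 200 μM, and citrate was added to 100 μM (its Km) to start the reaction. A340 decrease was followed over 20 min. Ki came from fitting v = Vmax/(2 + [I]/Ki), assuming citrate-competitive inhibition.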

HepG2 [6] = test: Percent reduction of cholesterol synthesis in human hepatoma cell line HepG2 at 1000 uM concentration; type: functional; summary of the method: as §1
HepG2 [7] = test: Percent reduction of fatty acid synthesis in human hepatoma cell line HepG2 at 100 uM concentration; type: functional; parameters: scale not given: the % may be the effect or the level left; summary of the method: as §1
HepG2 [8] = test: Percent control of ATP levels in human hepatoma cell line, HepG2 at 1000 uM concentration; type: functional; summary of the method: as §2
HepG2 [9] = test: Percent reduction of fatty acid synthesis in human hepatoma cell line HepG2 at 1000 uM concentration; type: functional; summary of the method: as §1
HepG2 [10] = test: Percent control of ATP levels in human hepatoma cell line, HepG2 at 100 uM concentration; type: functional; summary of the method: as §2
ATP-citrate synthase [11] = target: T2, ATP-citrate synthase (Homo sapiens, UniProt P53396); test: as §3; summary of the method: as §4
T2 sequence (P53396 whole entry): T1 sequence (whole entry)

ATP-citrate synthase [12] = target: T3, ATP-citrate synthase (Rattus norvegicus, UniProt P16638); test: Inhibition of recombinant ATP-Citrate Lyase activity as […] dehydrogenase catalyzed reduction of oxaloacetate by NADH; conditions: in the assay text read “purified rat ATP-Citrate Lyase” for “recombinant ATP-Citrate Lyase”; summary of the method: as §4
T3 sequence (P16638 whole entry): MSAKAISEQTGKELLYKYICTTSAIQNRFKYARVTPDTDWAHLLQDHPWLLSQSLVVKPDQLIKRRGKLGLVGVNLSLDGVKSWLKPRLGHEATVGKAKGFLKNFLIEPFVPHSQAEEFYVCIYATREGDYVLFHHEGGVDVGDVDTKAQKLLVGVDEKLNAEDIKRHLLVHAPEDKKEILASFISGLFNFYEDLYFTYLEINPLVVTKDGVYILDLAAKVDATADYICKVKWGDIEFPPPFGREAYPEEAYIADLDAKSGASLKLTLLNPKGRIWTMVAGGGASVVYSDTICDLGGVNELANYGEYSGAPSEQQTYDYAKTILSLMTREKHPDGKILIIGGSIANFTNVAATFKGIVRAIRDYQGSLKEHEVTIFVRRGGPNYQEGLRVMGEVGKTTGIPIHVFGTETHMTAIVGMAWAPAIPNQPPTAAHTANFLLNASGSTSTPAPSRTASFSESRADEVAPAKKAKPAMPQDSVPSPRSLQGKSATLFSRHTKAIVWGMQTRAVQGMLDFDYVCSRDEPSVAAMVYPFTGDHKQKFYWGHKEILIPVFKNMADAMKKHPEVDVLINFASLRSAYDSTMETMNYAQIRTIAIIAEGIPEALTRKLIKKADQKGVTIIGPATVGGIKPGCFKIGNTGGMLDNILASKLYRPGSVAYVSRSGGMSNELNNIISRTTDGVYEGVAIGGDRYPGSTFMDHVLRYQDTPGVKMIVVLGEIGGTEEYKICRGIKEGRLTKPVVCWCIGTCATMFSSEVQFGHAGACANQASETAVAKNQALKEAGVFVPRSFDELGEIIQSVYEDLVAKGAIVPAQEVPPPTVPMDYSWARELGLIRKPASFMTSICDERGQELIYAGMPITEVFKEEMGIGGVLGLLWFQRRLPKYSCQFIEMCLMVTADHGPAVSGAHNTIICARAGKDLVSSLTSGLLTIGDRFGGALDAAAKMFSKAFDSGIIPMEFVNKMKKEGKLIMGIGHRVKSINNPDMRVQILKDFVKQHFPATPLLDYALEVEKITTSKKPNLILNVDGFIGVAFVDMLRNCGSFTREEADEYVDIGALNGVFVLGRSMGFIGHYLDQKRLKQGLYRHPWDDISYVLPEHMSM

HepG2 [13] = test: Percent reduction of fatty acid synthesis in human hepatoma cell line, HepG2 at 1000 uM concentration; type: functional; parameters: scale not given: the % may be the effect or the level left; summary of the method: as §1
HepG2 [14] = test: Percent reduction of cholesterol synthesis in human hepatoma cell line, HepG2 at 1000 uM concentration; type: functional; parameters: scale not given: the % may be the effect or the level left; summary of the method: as §1
ATP-citrate synthase [15] = target: T3, ATP-citrate synthase; test: Inhibitory activity against rat ATP-citrate lyase activity by the […] dehydrogenase catalyzed reduction of oxaloacetate by NADH.; summary of the method: as §4
HepG2 [16] = test: Percent control of ATP levels in human hepatoma cell line HepG2 at 1000 uM concentration; type: functional; summary of the method: as §2
HepG2 [17] = test: Percent control of ATP levels in human hepatoma cell line HepG2 at 100 uM concentration; type: functional; summary of the method: as §2
HepG2 [18] = test: Percent reduction of cholesterol synthesis in human hepatoma cell line HepG2 at 100 uM concentration; type: functional; parameters: scale not given: the % may be the effect or the level left; summary of the method: as §1
ATP-citrate synthase [19] = target: T2, ATP-citrate synthase; test: Inhibitory activity against human recombinant ATP-Citrate Lyase was measured by the […] dehydrogenase catalyzed reduction of oxaloacetate by NADH; summary of the method: as §4
HepG2 [20] = test: Percent reduction of cholesterol synthesis in human hepatoma cell line, HepG2 at 100 uM concentration; type: functional; parameters: scale not given: the % may be the effect or the level left; summary of the method: as §1
HepG2 [21] = test: Percent control of ATP levels in human hepatoma cell line HepG2 at 300 uM concentration; type: functional; summary of the method: as §2
HepG2 [22] = test: Percent reduction of cholesterol synthesis in human hepatoma cell line HepG2 at 300 uM concentration; type: functional; parameters: scale not given: the % may be the effect or the level left; summary of the method: as §1
HepG2 [23] = test: Percent reduction of fatty acid synthesis in human hepatoma cell line HepG2 at 300 uM concentration; type: functional; parameters: scale not given: the % may be the effect or the level left; summary of the method: as §1
HepG2 [24] = test: Percent reduction of cholesterol synthesis in human hepatoma cell line HepG2 at 20 uM concentration; type: functional; parameters: scale not given: the % may be the effect or the level left; summary of the method: as §1
HepG2 [25] = test: Percent control of ATP levels in human hepatoma cell line HepG2 at […] uM concentration; type: functional
HepG2 [26] = test: Percent reduction of fatty acid synthesis in human hepatoma cell line HepG2 at 20 uM concentration; type: functional; parameters: scale not given: the % may be the effect or the level left; summary of the method: as §1
HepG2 [27] = test: Percent control of ATP levels in human hepatoma cell line HepG2 at 20 uM concentration; type: functional; summary of the method: as §2

inhibition [5]: 30%
Compound: O=C(O)CC(O)(CSCCCCCCc1ccccn1)C(=O)O (stereo not drawn)

Ki (ATP-citrate synthase [12]): 3.3 µM
Compound: O=C(O)CC(O)(CSCCCCCCc1ccc(Cl)cc1Cl)C(=O)O (stereo not drawn)
Control (HepG2 [8]): 100% | Control (HepG2 [13]): 107% | Control (HepG2 [14]): 116%

Ki (ATP-citrate synthase [11]): 121 µM
Compound: O=C(O)CC(O)(CSCCCCCCc1c(Cl)cncc1Cl)C(=O)O (stereo not drawn)

inhibition [5]: 35%
Compound: O=C(O)CC(O)(CSCCCCCCc1cccnc1)C(=O)O (stereo not drawn)

Ki (ATP-citrate synthase [12]): 710 µM | Ki (ATP-citrate synthase [19]): 320 µM
Compound: O=C(O)CC(O)(CSCCCCCCc1ccccc1)C(=O)O (stereo not drawn)

inhibition [5]: 20%
Compound: O=C(O)CC(O)(CSCCCCCCc1ccncc1)C(=O)O (stereo not drawn)

Ki (ATP-citrate synthase [12]): 6.8 µM
Compound: O=C(O)CC(O)(CSCCCCCc1ccc(Cl)cc1Cl)C(=O)O (stereo not drawn)
Cholesterol synthesis (% of vehicle control) (HepG2 [6]): 14% | Control (HepG2 [24]): 104% | Fatty acid synthesis (% of vehicle control) (HepG2 [9]): 16% | Control (HepG2 [25]): 84% | Control (HepG2 [26]): 96% | Control (HepG2 [27]): 102%

The next lines start with the compound.

Compound: COC(=O)CC(CSCCCCCCc1ccc(Cl)cc1Cl)C(=O)OC (stereo not drawn)
Control (HepG2 [1]): 105% | Control (HepG2 [2]): 96% | Control (HepG2 [3]): 91% | Control (HepG2 [4]): 78%

Compound: CC(=O)OCOC(=O)CC(O)(CSCCCCCCc1ccc(Cl)cc1Cl)C(=O)OCOC(C)=O (stereo not drawn)
Cholesterol synthesis (% of vehicle control) (HepG2 [6]): 13% | Control (HepG2 [7]): 100% | Control (HepG2 [8]): 60% | Fatty acid synthesis (% of vehicle control) (HepG2 [9]): 16% | Control (HepG2 [10]): 111%

Compound: O=C(O)CC(O)(CSCCCc1ccc2ccccc2c1)C(=O)O (stereo not drawn)
Ki (ATP-citrate synthase [11]): 300 µM

Compound: O=C(O)CC(O)(CC(=O)CCCCCCc1ccc(Cl)cc1Cl)C(=O)O (stereo not drawn)
Ki (ATP-citrate synthase [15]): 1.2 µM | Control (HepG2 [1]): 98% | Cholesterol synthesis (% of vehicle control) (HepG2 [6]): 102% | Control (HepG2 [16]): 107% | Control (HepG2 [2]): 102% | Fatty acid synthesis (% of vehicle control) (HepG2 [9]): 102% | Control (HepG2 [4]): 108%

Compound: CCOC(=O)CC(O)(CSCCCCCCc1ccc(Cl)cc1Cl)C(=O)OCC (stereo not drawn)
Control (HepG2 [17]): 81% | Control (HepG2 [7]): 6% | Control (HepG2 [2]): 91% | Control (HepG2 [3]): 86% | Control (HepG2 [18]): 3%

Compound: O=C(O)C[C@@](O)(C(=O)O)[C@H](O)C(=O)O
Cholesterol synthesis (% of vehicle control) (HepG2 [6]): 15% | Control (HepG2 [17]): 100% | Control (HepG2 [7]): 87% | Control (HepG2 [16]): 104% | Control (HepG2 [20]): 110% | Control (HepG2 [21]): 103% | Control (HepG2 [22]): 40% | Control (HepG2 [23]): 79% | Fatty acid synthesis (% of vehicle control) (HepG2 [9]): 57%

Source: ChEMBL document CHEMBL1129688, “ATP-citrate lyase as a target for hypolipidemic intervention. Design and synthesis of 2-substituted butanedioic acids as novel, potent inhibitors of the enzyme” (J Med Chem, 1996)
